The test system of series [1] is MCF7. The series is described as follows: Cytotoxicity against human MCF7 cells assessed as reduction in cell viability by cell titer 96 aqueous one solution based assay. The series is classed as functional. A digest of the protocol:
(§1)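 MDA-MB-231 and MCF-7 breast cancer cells were treated with increasing concentrations of compound. Viability was read by MTS assay, and IC50 values were derived from the concentration–response data.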

Series [2] has as its system MDA-MB-231. The series is described as follows: Inhibition of mTORC1 signaling in human MDA-MB-231 cells assessed as reduction in p70S6K phosphorylation at Thr389 at 20 uM after 12 hrs by RPPA analysis. It is filed as cell-based.
Series [3] deals with MDA-MB-157. The series is described as follows: Cytotoxicity against human MDA-MB-157 cells assessed as reduction in cell viability up to 10 uM after 24 to 72 hrs by cell titer 96 aqueous one solution based assay. The series is classed as functional. The method in brief:
(§2)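 Triple-negative breast cancer cells were incubated with compound for 24, 48 or 72 h. Viability was then measured by MTS assay across a concentration series.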

Series [4] relates to MDA-MB-231. Nature of the series: Cytotoxicity against human MDA-MB-231 cells assessed as reduction in cell viability up to 10 uM after 24 to 72 hrs by cell titer 96 aqueous one solution based assay. The series is classed as functional. A digest of the protocol: as §2
Series [5] has as its system MDA-MB-157. Nature of the series: Induction of apoptosis in human MDA-MB-157 cells assessed as increase in cleaved PARP level up to 10 uM by Western blot analysis. It is filed as functional, cell-based. A digest of the protocol:
(§3)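 Cells were treated with a range of compound concentrations. Apoptosis was assessed by Western blot detection of cleaved poly-ADP ribose polymerase (PARP).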
On the technique in general: Immunoblotting shows a protein as a band on a membrane.

The test system of series [6] is MDA-MB-231. Nature of the series: Cytotoxicity against human MDA-MB-231 cells assessed as reduction in cell viability up to 10 uM in presence of bovine serum albumin by cell titer 96 aqueous one solution based assay. It is filed as functional. A digest of the protocol: (§4)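 Viability was measured by MTS after treating triple-negative breast cancer cells in serum-free medium, either alone or with BSA added to the serum-free medium, across a concentration series.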

The subject of series [7] is MDA-MB-231. Nature of the series: Cytotoxicity against human MDA-MB-231 cells assessed as reduction in cell viability up to 10 uM in serum-free medium by cell titer 96 aqueous one solution based assay. The series is classed as functional. A digest of the protocol: as §4
Series [8] relates to MDA-MB-231. The series is described as follows: Inhibition of mTORC1 signaling in human MDA-MB-231 cells assessed as reduction in S6 phosphorylation at Ser235 at 20 uM after 12 hrs by RPPA analysis. The series is classed as cell-based.
The subject of series [9] is MDA-MB-231. Nature of the series: Inhibition of PI3K/AKT in human MDA-MB-231 cells assessed as reduction in mTOR phosphorylation at Ser2448 up to 10 uM by Western blot analysis. The series is classed as cell-based.
Series [10] has as its system MDA-MB-231. Nature of the series: Induction of apoptosis in human MDA-MB-231 cells assessed as increase in cleaved PARP level up to 10 uM by Western blot analysis. The series is classed as functional, cell-based. The method in brief:
as §3

Series [11] has as its system MDA-MB-157. The series is described as follows: Cytotoxicity against human MDA-MB-157 cells assessed as reduction in cell viability up to 10 uM in serum-free medium by cell titer 96 aqueous one solution based assay. The series is classed as functional. The method in brief:
as §4

The test system of series [12] is MDA-MB-231. Nature of the series: Inhibition of mTORC1 signaling in human MDA-MB-231 cells assessed as reduction in S6 phosphorylation at Ser244 at 20 uM after 12 hrs by RPPA analysis. It is filed as cell-based.
Series [13] has as its system MDA-MB-231. The series is described as follows: Induction of apoptosis in human MDA-MB-231 cells assessed as increase in caspase 3/7 activity by Caspase-Glo 3/7 luciferase-based assay. It is filed as functional, cell-based. The method in brief: (§5)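 Cells were treated with a range of compound concentrations. Apoptosis was read as caspase-3/7 activity using a luciferase-based luminescent assay.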

For series [14], the system named is MDA-MB-231. The series is described as follows: Effect on total p70S6K level in human MDA-MB-231 cells at 20 uM after 12 hrs by RPPA analysis. The series is classed as cell-based. The note with it: mda-mb-231, 12 h.
Series [15] has as its target T1, AMP-activated protein kinase, AMPK (Homo sapiens) (UniProt P54646+O43741+P54619+Q9UGJ0+Q9Y478+Q13131+Q9UGI9). The series is described as follows: Increase in AMPK phosphorylation at T172 in human MDA-MB-231 cells at 20 uM after 12 hrs by RPPA analysis. It is filed as cell-based.
Series [16] concerns MDA-MB-231. Nature of the series: Inhibition of mTORC1 signaling in human MDA-MB-231 cells assessed as reduction in S6 phosphorylation at Ser236 at 20 uM after 12 hrs by RPPA analysis. The series is classed as cell-based.
In series [17] the target is T2, Acetyl-CoA carboxylase (Homo sapiens) (UniProt Q13085+O00763). Nature of the series: Increase in ACC phosphorylation at Ser79 in human MCF7 cells at 20 uM after 12 hrs by RPPA analysis. It is filed as cell-based.
Series [18] addresses T2, Acetyl-CoA carboxylase (Homo sapiens). Nature of the series: Increase in ACC phosphorylation at Ser79 in human MDA-MB-231 cells at 20 uM after 12 hrs by RPPA analysis. The series is classed as cell-based.
In series [19] the test system is MDA-MB-157. The series is described as follows: Induction of apoptosis in human MDA-MB-157 cells assessed as increase in caspase 3/7 activity up to 10 uM by Caspase-Glo 3/7 luciferase-based assay. The series is classed as functional, cell-based. The method in brief:
as §5

For series [20], the system named is MDA-MB-231. Nature of the series: Inhibition of mTORC1 signaling in human MDA-MB-231 cells assessed as reduction in S6 phosphorylation at Ser240 at 20 uM after 12 hrs by RPPA analysis. It is filed as cell-based.
Series [21] concerns MDA-MB-231. The series is described as follows: Inhibition of mTORC1 signaling in human MDA-MB-231 cells assessed as reduction in […] at 10 uM by Western blot analysis. The series is classed as cell-based.
For series [22], the system named is MCF7. Nature of the series: Inhibition of PI3K/AKT in human MCF7 cells assessed as reduction in mTOR phosphorylation at Ser2448 at 20 uM after 12 hrs by RPPA analysis. It is filed as cell-based.
Series [23] relates to MDA-MB-231. Nature of the series: Cytotoxicity against human MDA-MB-231 cells assessed as reduction in cell viability by cell titer 96 aqueous one solution based assay. It is filed as functional. The method in brief:
as §1

In series [24] the test system is MDA-MB-157. Nature of the series: Inhibition of PI3K/AKT in human MDA-MB-157 cells assessed as reduction in mTOR phosphorylation at Ser2448 up to 10 uM by Western blot analysis. It is filed as cell-based.
The test system of series [25] is MDA-MB-231. The series is described as follows: Inhibition of PI3K/AKT in human MDA-MB-231 cells assessed as reduction in mTOR phosphorylation at Ser2448 at 20 uM after 12 hrs by RPPA analysis. The series is classed as cell-based.
The subject of series [26] is MDA-MB-157. Nature of the series: Cytotoxicity against human MDA-MB-157 cells assessed as reduction in cell viability up to 10 uM in presence of bovine serum albumin by cell titer 96 aqueous one solution based assay. It is filed as functional. The method in brief: as §4
The target in series [27] is T1, AMP-activated protein kinase, AMPK (Homo sapiens). Nature of the series: Increase in AMPK phosphorylation at T172 in human MCF7 cells at 20 uM after 12 hrs by RPPA analysis. It is filed as cell-based.
Series [28] concerns MDA-MB-231. Nature of the series: Effect on total S6 level in human MDA-MB-231 cells at 20 uM after 12 hrs by RPPA analysis. The note with it: mda-mb-231, 12 h. It is filed as cell-based.
The subject of series [29] is MDA-MB-157. The series is described as follows: Inhibition of mTORC1 signaling in human MDA-MB-157 cells assessed as reduction in […] at 10 uM by Western blot analysis. It is filed as cell-based.

Calls of active or inactive are those of the source. The rule behind the calls is not given here.

For orientation: IC50 means the concentration that gives 50% inhibition. Take `CCCCCCCCCOc1cccc2[nH]cc(CCN)c12.Cl`: the IC50 with MCF7 [1] came to 4.9 µM; with MDA-MB-231 [23], 4.2 µM. The inhibition result in the series with MDA-MB-231 [2], in the series on MDA-MB-231 [8], in the series with MDA-MB-231 [12], with MDA-MB-231 [16], in the series with MDA-MB-231 [20] and with MDA-MB-231 [21] was “Active” throughout. Moreover, the inhibition result in the series on MDA-MB-157 [29] is “Active”. Also, the outcome in the series on MDA-MB-157 [3], in the series with MDA-MB-231 [4], in the series on MDA-MB-157 [5], with MDA-MB-231 [7], with MDA-MB-231 [10] and in the series on MDA-MB-157 [11] was Active. Also, the result (in series [15]; in series [17]; in series [18]; in the series on MDA-MB-157 [19]; with MDA-MB-157 [26]; in series [27]) was Active. In the series with MDA-MB-231 [6], the outcome was inactive. Also, the inhibition entry in the series with MDA-MB-231 [9], with MCF7 [22], in the series on MDA-MB-157 [24] and with MDA-MB-231 [25] was “inactive” in each case. Further, the Activity result was “Dose-dependent effect” with MDA-MB-231 [13], “Non-Toxic” in the series on MDA-MB-231 [14] and “Non-Toxic” in the series on MDA-MB-231 [28].

`CCCCCCCCOc1ccc2[nH]cc(CCN)c2c1`: the values for the IC50 in the series on MCF7 [1] and in the series on MDA-MB-231 [23] were 13 µM and 7.3 µM, respectively.

On to `CCCCCCCCCCCCOc1cccc2[nH]cc(CCN)c12`, for which the IC50 with MCF7 [1] was 5 µM; in the series on MDA-MB-231 [23] it was 4.1 µM.

For the compound `CCCCCCCCCCCCCCCCOc1ccc2[nH]cc(CCN)c2c1`, the IC50 amounted to 13 µM with MCF7 [1] and 7.5 µM with MDA-MB-231 [23].

With `N#CCCCCCCOc1ccc2[nH]cc(CCN)c2c1`, the IC50 in the series on MCF7 [1] and in the series on MDA-MB-231 [23] was more than 50 µM in each case.

Turning to `CCCCCCCCCCCOc1ccc2[nH]cc(CCN)c2c1`, the half-inhibitory concentration (IC50) in the series with MCF7 [1] amounted to 6.1 µM; with MDA-MB-231 [23], 4.4 µM.

On to `CCCCCCCCCCCCOc1cccc2c(CCN)c[nH]c12`, for which the figures for the IC50 in the series with MCF7 [1] and with MDA-MB-231 [23] were 8.6 µM and 4.6 µM, respectively.

With `NCCc1c[nH]c2ccc(OCc3cccc(COc4ccc5[nH]cc(CCN)c5c4)c3)cc12`, the IC50 in the series on MCF7 [1] was 22 µM; in the series on MDA-MB-231 [23] it was 18 µM.

For `CCCCC(CC)COc1ccc2[nH]cc(CCN)c2c1` (stereo not given), the results for the IC50 with MCF7 [1] and in the series with MDA-MB-231 [23] were 15 µM and 8.2 µM, respectively.

Values taken from ChEMBL document CHEMBL4130528, “Serotonin Analogues as Inhibitors of Breast Cancer Cell Growth” (ACS Med Chem Lett, 2017).
